How the values were obtained:
[1] = Half life in Beagle dog at 1 mg/kg, po; conditions: in vivo
[2] = Cmax in rat at 5 mg/kg, po; assay type: ADME, organism-based; set-up: dose 5 mg/kg, route oral; conditions: in vivo
Method in brief: (§1)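 Male Sprague–Dawley or Janvier rats, three per route, dosed by oral gavage or iv bolus. Serial blood drawn through an indwelling carotid catheter up to 24 h post dose. Plasma pooled by time point, analysed by LC-MS/MS; non-compartmental analysis.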

[3] = Oral bioavailability in Beagle dog at 1 mg/kg; assay type: ADME, organism-based, Canis lupus familiaris; conditions: in vivo
Method in brief: (§2)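 Three male beagle dogs, crossover design; 1 mg/kg given as a solution, iv bolus and oral gavage. Serial blood sampled up to 48 h post dose. Individual plasma samples analysed by LC-MS/MS; PK parameters derived by non-compartmental analysis.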

[4] = Volume of distribution at steady state in rat at 1 mg/kg, iv; assay type: ADME, organism-based; set-up: dose 1 mg/kg, route intravenous; conditions: in vivo, read-out: Vdss
Method in brief: as §1

[5] = Tmax in rat at 5 mg/kg, po; assay type: ADME, organism-based; set-up: dose 5 mg/kg, route oral; conditions: in vivo
Method in brief: as §1

[6] = Clearance in rat at 1 mg/kg, iv; assay type: ADME, organism-based; set-up: dose 1 mg/kg, route intravenous; conditions: in vivo
Method in brief: as §1

[7] = Tmax in Beagle dog at 1 mg/kg, po; conditions: in vivo
[8] = Cmax in Beagle dog at 1 mg/kg, iv; assay type: ADME, organism-based, Canis lupus familiaris; set-up: dose 1 mg/kg, route intravenous; conditions: in vivo
Method in brief: as §2

[9] = Half life in Beagle dog at 1 mg/kg, iv; assay type: ADME, organism-based, Canis lupus familiaris; set-up: dose 1 mg/kg, route intravenous; conditions: in vivo
Method in brief: as §2

[10] = Inhibition of prostanoid FP receptor
[11] = target: Prostaglandin E2 receptor EP2 subtype (Homo sapiens, UniProt P43116); experiment: Inhibition of prostanoid EP2 receptor
[12] = AUC (0 to last t) in Beagle dog at 1 mg/kg, po; assay type: ADME, organism-based, Canis lupus familiaris; set-up: time 0 - last, dose 1 mg/kg, route oral; conditions: plasma
Method in brief: as §2

[13] = Cmax in Beagle dog at 1 mg/kg, po; conditions: in vivo
[14] = target: T1, Prostaglandin D2 receptor (Homo sapiens, UniProt Q13258); experiment: Inhibition of prostaglandin D2 receptor
T1 sequence (Q13258 whole entry): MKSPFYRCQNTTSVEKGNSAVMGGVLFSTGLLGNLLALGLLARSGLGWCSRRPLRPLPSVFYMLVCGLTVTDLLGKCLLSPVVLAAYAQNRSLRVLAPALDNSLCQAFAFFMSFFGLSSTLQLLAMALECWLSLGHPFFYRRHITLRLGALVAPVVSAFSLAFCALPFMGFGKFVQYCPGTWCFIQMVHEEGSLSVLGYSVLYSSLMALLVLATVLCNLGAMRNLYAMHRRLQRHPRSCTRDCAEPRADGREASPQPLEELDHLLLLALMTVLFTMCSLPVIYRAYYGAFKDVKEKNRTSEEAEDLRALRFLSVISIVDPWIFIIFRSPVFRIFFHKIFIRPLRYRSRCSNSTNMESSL

[15] = target: T2, Prostaglandin D2 receptor 2 (Homo sapiens, UniProt Q9Y5Y4); experiment: Displacement of [3H]PGD2 from human CRTH2 receptor expressed in CHO cells; assay type: cell-based
T2 sequence (Q9Y5Y4 whole entry): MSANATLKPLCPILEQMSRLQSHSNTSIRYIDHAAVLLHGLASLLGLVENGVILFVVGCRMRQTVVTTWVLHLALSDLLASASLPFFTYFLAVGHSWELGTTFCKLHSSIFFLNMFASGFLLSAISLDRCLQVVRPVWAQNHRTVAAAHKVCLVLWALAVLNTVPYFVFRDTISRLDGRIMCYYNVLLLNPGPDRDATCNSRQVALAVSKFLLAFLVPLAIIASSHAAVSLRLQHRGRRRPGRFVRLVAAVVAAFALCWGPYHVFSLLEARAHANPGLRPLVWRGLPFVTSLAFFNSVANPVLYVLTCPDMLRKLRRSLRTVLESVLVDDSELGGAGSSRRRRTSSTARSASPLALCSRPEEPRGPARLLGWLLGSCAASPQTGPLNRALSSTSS
Method in brief: (§3)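 Scintillation proximity competition assay: 2–5 µg human or mouse CRTH2 membranes (nitrogen-cavitation, differential centrifugation) with WGA-SPA beads and 1.5 nM [3H]PGD2 in 10 mM HEPES/KOH pH 7.4, 10 mM MnCl2, protease inhibitors, 1% Me2SO, 90 min shaking at room temperature. Nonspecific binding with 1 µM PGD2. Ki by Cheng–Prusoff, mean of ≥3 independent experiments.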

[16] = Intrinsic clearance per mg of protein in rat liver microsomes at 3 uM; assay type: ADME, Microsome
Method in brief: (§4)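 Rat or human liver microsomes (0.5 mg/mL final) in 0.1 M phosphate pH 7.4 with 3 µM compound (1% DMSO), preincubated at 37 °C, started with 1 mM NADPH. Quenched with cold acetonitrile at 0, 15, 30, 45 min; LC/MS-MS of compound disappearance gives intrinsic clearance.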

[17] = AUC (0 to last t) in rat at 1 mg/kg, iv; assay type: ADME, organism-based; set-up: time 0 - last, dose 1 mg/kg, route intravenous; conditions: plasma
Method in brief: as §1

[18] = Tmax in Beagle dog at 1 mg/kg, iv; assay type: ADME, organism-based, Canis lupus familiaris; set-up: dose 1 mg/kg, route intravenous; conditions: in vivo
Method in brief: as §2

[19] = Half life in rat at 1 mg/kg, iv; assay type: ADME, organism-based; set-up: dose 1 mg/kg, route intravenous; conditions: in vivo
Method in brief: as §1

[20] = Half life in rat at 5 mg/kg, po; assay type: ADME, organism-based; set-up: dose 5 mg/kg, route oral; conditions: in vivo
Method in brief: as §1

[21] = Inhibition of prostanoid EP4 receptor
[22] = Oral bioavailability in rat at 5 mg/kg; assay type: ADME, organism-based; conditions: in vivo
Method in brief: as §1

[23] = Lipophilicity, log D of the compound; assay type: physicochemical; conditions: octanol/water
[24] = target: T3, Prostaglandin D2 receptor 2 (Mus musculus, UniProt Q9Z2J6); experiment: Displacement of [3H]PGD2 from mouse CRTH2 receptor expressed in HEK293 cells; assay type: cell-based
T3 sequence (Q9Z2J6 whole entry): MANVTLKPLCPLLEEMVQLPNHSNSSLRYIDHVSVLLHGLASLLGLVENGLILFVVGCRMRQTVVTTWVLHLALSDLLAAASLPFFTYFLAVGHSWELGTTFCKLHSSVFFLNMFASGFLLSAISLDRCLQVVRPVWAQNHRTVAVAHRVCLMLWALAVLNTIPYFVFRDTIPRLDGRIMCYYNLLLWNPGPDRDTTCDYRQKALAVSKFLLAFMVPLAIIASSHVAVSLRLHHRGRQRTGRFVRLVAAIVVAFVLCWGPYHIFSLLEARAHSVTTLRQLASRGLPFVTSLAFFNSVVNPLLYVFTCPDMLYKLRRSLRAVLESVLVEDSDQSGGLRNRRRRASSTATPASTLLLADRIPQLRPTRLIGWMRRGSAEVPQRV
Method in brief: as §3

[25] = Clearance in Beagle dog at 1 mg/kg, iv; assay type: ADME, organism-based, Canis lupus familiaris; set-up: dose 1 mg/kg, route intravenous; conditions: in vivo
Method in brief: as §2

[26] = Tmax in rat at 1 mg/kg, iv; assay type: ADME, organism-based; set-up: dose 1 mg/kg, route intravenous; conditions: in vivo
Method in brief: as §1

[27] = Volume of distribution at steady state in Beagle dog at 1 mg/kg, iv; assay type: ADME, organism-based, Canis lupus familiaris; set-up: dose 1 mg/kg, route intravenous; conditions: in vivo, read-out: Vdss
Method in brief: as §2

[28] = AUC (0 to last t) in Beagle dog at 1 mg/kg, iv; assay type: ADME, organism-based, Canis lupus familiaris; set-up: time 0 - last, dose 1 mg/kg, route intravenous; conditions: plasma
Method in brief: as §2

[29] = Intrinsic clearance per mg of protein in human liver microsomes at 3 uM; assay type: ADME, Microsome
Method in brief: as §4

[30] = AUC (0 to last t) in rat at 5 mg/kg, po; assay type: ADME, organism-based; set-up: time 0 - last, dose 5 mg/kg, route oral; conditions: plasma
Method in brief: as §1

[31] = Cmax in rat at 1 mg/kg, iv; assay type: ADME, organism-based; set-up: dose 1 mg/kg, route intravenous; conditions: in vivo
Method in brief: as §1

[32] = Inhibition of prostanoid EP3 receptor
[33] = Apparent permeability across human Caco-2 cell membrane at 10 uM; assay type: ADME, cell-based
Method in brief: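 Caco-2 monolayers grown 21 days on Transwell filters; TEER above 800 ohm·cm² required. 10 µM test compound in HBSS added apically (A to B) or basolaterally (B to A), 2 h at 37 °C. Both compartments sampled, analysed by LC/MS-MS.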

Sequence of Prostaglandin E2 receptor EP2 subtype (P43116 whole entry): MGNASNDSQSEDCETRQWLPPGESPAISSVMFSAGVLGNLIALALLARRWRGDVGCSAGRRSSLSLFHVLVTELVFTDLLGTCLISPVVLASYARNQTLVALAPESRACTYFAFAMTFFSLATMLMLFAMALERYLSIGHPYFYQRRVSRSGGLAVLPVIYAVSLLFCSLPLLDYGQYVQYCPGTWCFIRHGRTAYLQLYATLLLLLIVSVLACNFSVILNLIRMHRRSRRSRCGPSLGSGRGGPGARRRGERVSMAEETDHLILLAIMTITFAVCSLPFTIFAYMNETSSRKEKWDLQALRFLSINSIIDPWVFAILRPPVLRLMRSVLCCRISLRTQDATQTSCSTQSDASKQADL

With O=C(O)CN1C(=O)[C@@]2(CC(=O)N(Cc3ccccc3F)C2=O)c2cc(Cl)ccc21 the half-life [1] was 180 min, the Cmax [2] was 297 ng/mL and the bioavailability [3] was 120%. It also gave a Vd [4] of 0.9 L/kg, a Tmax [5] of 30 min and a clearance [6] of 13.3 mL/min/kg. The Tmax [7] was 2 h, the Cmax [8] was 2570 ng/mL and the half-life [9] was 420 min. The IC50 [10] was greater than 30 µM, the IC50 [11] was greater than 30 µM and the AUC(0-t) [12] was 2350 ng·h/mL. For the same compound, the Cmax [13] was 503 ng/mL, the IC50 [14] was greater than 30 µM and the Ki [15] was 23 nM. It also gave a microsomal CLint at 3 µM [16] of 23 µL/min/mg, an AUC(0-t) [17] of 1250 ng·h/mL and a Tmax [18] of 0 h. For the same compound, the half-life [19] was 60 min, the half-life [20] was 252 min and the IC50 [21] was greater than 30 µM. For the same compound, the bioavailability [22] was 40%, the logD [23] was -1 and the Ki [24] was 22 nM. It also gave a clearance [25] of 8.33 mL/min/kg, a Tmax [26] of 0 h and a Vd [27] of 2 L/kg. It also gave an AUC(0-t) [28] of 2020 ng·h/mL, a microsomal CLint at 3 µM [29] of 15 µL/min/mg and an AUC(0-t) [30] of 2480 ng·h/mL. The Cmax [31] was 1990 ng/mL, the IC50 [32] was greater than 30 µM and the Papp at 10 µM [33] was 2.4 ×10⁻⁶ cm/s.

— ChEMBL document CHEMBL1145542, “Discovery of a new class of potent, selective, and orally bioavailable CRTH2 (DP2) receptor antagonists for the treatment of allergic inflammatory diseases” (J Med Chem, 2008)
